HTRA1 inh: inhibitors of human serine peptidase HTRA1; recombinant HTRA1, FP-rhodamine activity-based probe, fluorescence polarization; inhibition, % at 5.96 µM; actives 0.5% (n = 340,000); in the data active = inhibition above about 36%;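 also: 0% = enzyme with DMSO and 100% = wells lacking enzyme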
PAFAH1B3 inh: PAFAH1B3 (human) inhibition. Q15102. recombinant PAFAH1B3, FP-rhodamine probe, fluorescence polarization. inhibition, % at 3.39 µM. actives 0.28% (n = 340,000). AID 492972;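 active = inhibition above the screen-wide average of all tested compounds plus 3 SD, cut at about 25% in these data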;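 also: 0% = enzyme with DMSO only and 100% = wells lacking PAFAH1B3 protein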
Target sequence (Q15102 whole entry, looked up): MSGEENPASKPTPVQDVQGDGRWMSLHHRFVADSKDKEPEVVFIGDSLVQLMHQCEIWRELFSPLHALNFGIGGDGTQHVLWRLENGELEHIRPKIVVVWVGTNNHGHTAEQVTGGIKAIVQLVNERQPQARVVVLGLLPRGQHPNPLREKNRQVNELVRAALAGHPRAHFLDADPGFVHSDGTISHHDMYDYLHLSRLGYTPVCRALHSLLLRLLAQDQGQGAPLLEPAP
PAFAH2 FP inh: PAFAH2 (human) inhibition; Q99487; recombinant PAFAH2, FP-rhodamine activity probe, fluorescence polarization; inhibition, % at 3.39 µM; actives 0.99% (n = 340,000);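 active = inhibition above the mean over all tested compounds plus 3 SD, cut at about 30% in these data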;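 also: inhibitors block probe labeling of enzyme so polarization drops; 0% = enzyme with DMSO and 100% = wells lacking PAFAH2 protein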
PAFAH1B2 inh: inhibitors of human PAFAH1B2 | P68402 | recombinant PAFAH1B2, FP-rhodamine activity probe, fluorescence polarization | inhibition, % at 3.39 µM | actives 1.2% (n = 340,000) | AID 492953;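 active = inhibition above the mean of all tested compounds plus 3 SD, cut at about 24% in these data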;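 also: 0% = enzyme with DMSO and 100% = wells lacking PAFAH1B2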
Target sequence (P68402 whole entry, looked up): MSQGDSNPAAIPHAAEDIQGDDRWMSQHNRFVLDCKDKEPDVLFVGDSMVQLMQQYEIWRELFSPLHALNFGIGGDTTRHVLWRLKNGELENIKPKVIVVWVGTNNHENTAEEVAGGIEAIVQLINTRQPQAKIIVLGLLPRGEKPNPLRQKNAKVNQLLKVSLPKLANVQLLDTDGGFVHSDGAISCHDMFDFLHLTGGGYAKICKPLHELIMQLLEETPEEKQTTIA
ABHD4 inh: inhibits mouse alpha/beta hydrolase domain 4 | Q8VD66 | purified mABHD4, FP-Rh probe fluorescence polarization | inhibition, % at 8.92 µM | actives 0.54% (n = 370,000);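 active = inhibition exceeding the mean over every tested compound plus 3 SD, cut at about 30% in these data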;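 also: 0% = plate median of compound wells and 100% = S159A mutant with DMSO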
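system = mouse ABHD4 enzyme, wild type | medium = HEPES pH 7.0, NaCl, Pluronic buffer | also added = FP-Rh probe | incubation = Enzyme–compound pre-incubation 45 min, then probe 60 min, both 25 °C | technique = fluorescence polarization, excitation 525 nm, emission 598 nm, BODIPY TMR filters | controls = S159A mutant high control, sample median low control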
pPAFAH inh: pPAFAH (human) enzyme inhibition. recombinant pPAFAH, FP-rhodamine probe fluorescence polarization. inhibition, % at 3.39 µM. actives 1.5% (n = 330,000). Q13093;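 active = inhibition above the mean inhibition across the screen plus 3 SD, cut at about 25% in these data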;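 also: inhibitors block binding of the rhodamine activity-based probe so polarization drops; 0% = enzyme with DMSO and 100% = wells lacking pPAFAH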
HTRA1 inh conf: confirmation of human HTRA1 inhibitors | shares compounds with HTRA1 inh | recombinant HTRA1, FP-rhodamine activity-based probe, fluorescence polarization | inhibition, % at 5.96 µM | actives 66% (n = 1,600) | AID 540248;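 active = mean inhibition over three repeats above a set limit taken from the earlier primary screen, cut at about 37% in these data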;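 also: 0% = HTRA1 with DMSO and 100% = wells lacking HTRA1; inhibitors block probe binding so polarization drops and inhibition rises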
Starred values were filed as active, the others as inactive; . = no result given. In the library only some 2.8% were active in any assay of this set; here they are far more common.

SMILES	HTRA1 inh	PAFAH1B3 inh	PAFAH2 FP inh	PAFAH1B2 inh	ABHD4 inh	pPAFAH inh	HTRA1 inh conf
COc1cc(O)c(C(CC(=O)N2CCCC(C)C2)c2ccccc2)c(OC)c1 (stereo unspecified)	.	.	.	.	3.8	.	.
COc1cc(/C=N/n2c(-c3ccc4c(c3)NC(=O)CO4)csc2=Nc2cccc(C)c2)ccc1O	43.7*	12.5	0.1	9.3	21.0	33.5*	81.6*
CCCC(=O)NC(c1ccco1)c1cc([N+](=O)[O-])c2cccnc2c1O (stereo unspecified)	50.5*	8.8	20.6	1.3	19.0	29.7*	65.8*
CN1C(=O)C[C@@](C#N)(C(=O)N2CCCC2)[C@H]1c1ccccc1	.	.	.	.	4.2	.	.
N#CC1=C(N)Oc2c(ccc3cccnc23)C1c1ccccc1 (stereo unspecified)	41.2*	12.5	3.0	1.7	14.5	11.6	1.8
Cc1ccc(C2=NC(=O)/C(=C/c3cc(O)c(O)c(Br)c3)S2)cc1	67.5*	47.7*	78.0*	36.6*	21.9	.	71.1*
COc1ccc(C(=O)OCC(=O)NC2CC2)cc1	6.1	.	.	.	-4.7	.	.
CCOc1ccc(-n2c(SCC(=O)Nc3ccc(Oc4ccccc4)cc3)nnc2-c2ccncc2)cc1	.	.	.	.	-1.1	.	.
CC(C)(C)c1ccc(-c2nnc(SCC(=O)Nc3ccccc3-c3ccccc3)n2Cc2ccco2)cc1	.	.	.	.	-8.5	.	.
Cc1nn(-c2ccccc2)c2nc(N)c(C#N)c(-c3ccc(O)c(O)c3)c12	74.0*	32.3*	9.8	3.6	1.1	30.8*	75.6*
CCOC(=O)C1(Cc2ccccc2)CCN(Cc2ccccc2[N+](=O)[O-])CC1	.	.	.	.	-2.6	.	.
COc1cc2c(cc1Cl)/C(=C\CCN(C)C)c1ccccc1S2	-8.8	4.0	12.9	-3.7	20.0	2.7	.
Cc1ccc2nc(-c3ccc(O)c(O)c3)cn2c1	45.1*	1.1	7.0	6.3	13.6	8.3	74.4*
CCOc1cc(CNc2ccc(N3CCCCC3)cc2)cc(Br)c1OCC(=O)NC(C)(C)C	45.2*	7.9	0.9	7.1	28.3	2.0	3.0
CCOc1c(Br)cc(C(=O)OCC(=O)N2CCc3ccccc3C2)cc1OC	-19.8	8.0	12.7	5.4	-1.4	6.0	.
COc1ccc(NC(=O)COC(=O)/C=C/c2cccs2)c(OC)c1	-8.4	12.8	12.4	6.8	8.7	6.8	.
S=C(Nc1ccc(Nc2ccccc2)cc1)Nc1ccccn1	37.9*	11.9	6.2	3.4	6.2	7.2	39.6*
Cc1ccc(-c2cc3c(nn2)-c2ccccc2C3=O)cc1	0.7	4.2	5.5	2.1	10.5	6.5	.
CCN(CC)CCn1c2ccccc2c(=O)c2c(O)ccc(O)c21	54.6*	7.5	20.6	7.5	32.9*	.	48.4*
Cc1cccc(C)c1OCC(=O)N/N=C/C=C/c1ccco1	14.2	10.2	9.9	1.7	9.7	2.7	.
COC(=O)C1=C(C)N(Cc2cccc(C(F)(F)F)c2)C(=NCc2ccccc2C(F)(F)F)NC1c1cccc(F)c1 (stereo unspecified)	.	.	.	.	21.6	.	.
CC1CCN(S(=O)(=O)c2ccc(NC(=O)C3CCCCC3C(=O)O)cc2)CC1 (stereo unspecified)	-2.8	3.2	6.3	5.7	.	.	.
CC1CCCN(CCCNS(=O)(=O)c2cc3c(cc2Br)CCN3C(=O)C2CC2)C1 (stereo unspecified)	.	.	.	.	2.0	.	.
C[C@H]1CN([C@@H](C)CO)S(=O)(=O)c2ccc(Br)cc2O[C@@H]1CN(C)Cc1ccccc1	-31.2	.	.	.	-4.4	.	.
CC(C)(C)n1cnc2cc(NCc3ccccc3O)ccc21	45.8*	-3.6	5.2	6.5	11.8	2.1	17.4
SMILES	HTRA1 inh	PAFAH1B3 inh	PAFAH2 FP inh	PAFAH1B2 inh	ABHD4 inh	pPAFAH inh	HTRA1 inh conf
COC(=O)[C@]12C[C@H](CC(=O)NCCc3ccccc3OC)C(=O)N(Cc3ccc(Cl)cc3Cl)C1=C[C@H](C(C)(C)C)O[C@@H]2C	.	.	.	.	-4.7	.	.
CC(=O)Oc1cc(C(=O)OCC(=O)N2CCc3ccccc3C2)cc(OC(C)=O)c1OC(C)=O	58.8*	6.9	36.0*	11.5	26.2	33.2*	82.5*
Nc1[nH]c(C(=O)c2ccc(Br)cc2)c(-c2ccc(Br)cc2)c1C(=O)N1CCCCC1	.	.	.	.	-70.7	.	.
CCOc1ccc(CNc2ccc(N3CCCC3)cc2)cc1	57.8*	6.2	1.2	4.4	.	32.9*	9.2
CCN(CC)c1cccc(OC2=NS(=O)(=O)c3ccccc32)c1	46.2*	-3.3	2.3	-0.8	87.6*	24.9*	14.6
COc1ccc2nc(NN=C(C)c3ccccn3)cc(C)c2c1	55.4*	4.8	4.7	1.8	-13.3	.	66.7*
COc1ccc(-c2ccc(-c3nc4c(c(=O)[nH]c(=O)n4Cc4ccccc4)n3C)o2)c([N+](=O)[O-])c1	15.6	10.8	8.0	0.7	9.1	9.5	.
COc1ccccc1NS(=O)(=O)c1ccc(N/N=C(\C)C(C)C)c([N+](=O)[O-])c1	1.6	12.6	4.1	7.8	-11.8	9.7	.
CCN1CCc2c(sc(NC(=O)c3ccc(S(=O)(=O)N4CCOCC4)cc3)c2C(=O)OC)C1	38.0*	7.8	-2.1	4.7	-3.5	-0.1	28.3
CCn1c(/C=C/c2ccc(O)c(O)c2)nc2ccccc2c1=O	58.5*	7.4	2.7	2.0	27.4	.	112.1*
Cc1cccc(C)c1NC(=O)CN1C(=O)S/C(=C\c2cccn2-c2cccc(C(=O)O)c2)C1=O	-10.6	2.5	12.2	2.8	8.0	2.2	.
Fc1cccc(NC(=S)NNc2c3ccccc3nc3ccccc23)c1	36.5*	11.6	4.0	-3.1	28.2	.	28.8
Cc1ccc2[nH]c(=O)c(C3C(C#N)=C(N)Oc4c3ccc3cccnc43)cc2c1 (stereo unspecified)	73.1*	6.8	11.0	3.3	22.4	25.4*	26.7
CN(/N=C/c1ccc(O)cc1O)c1ncc(C(F)(F)F)cc1Cl	56.4*	14.1	-3.8	5.3	7.3	-3.0	88.9*
O=C(c1cccc(C(F)(F)F)c1)N1CC[C@H]2[C@H](CCCN2Cc2ccccc2)C1	.	.	.	.	0.1	.	.
CC(=O)Nc1ccc(S(=O)(=O)NC2=C(N3CCN(c4ccc(F)cc4)CC3)C(=O)c3ccccc3C2=O)cc1	55.5*	18.4	14.2	5.7	22.1	6.6	71.0*
CCCCCCCCN1C(=O)[C@@H](CC(=O)N2CCN(C(=O)c3ccco3)CC2)C[C@@]2(C(=O)OC)C1=C[C@H](COCc1ccccc1)O[C@@H]2C	.	.	.	.	-0.8	.	.
COC(=O)c1cccc(NC(=O)Cc2coc3cc(OC)ccc23)c1	-25.6	1.7	-0.9	1.5	-14.4	2.9	.
Cc1cc(=O)n2[nH]c(C)c(-c3ccccc3)c2n1	-0.2	8.5	3.4	-1.3	1.0	5.1	.
CN(C)c1cccc(/C=C2\CC3(OC(=O)c4ccc(F)cc4)CCCN2C3)c1 (stereo unspecified)	.	.	.	.	6.8	.	.
CN(C)CCCNC(=O)c1ccc(-c2cc(O)c3ncccc3c2)cc1	69.1*	1.9	5.1	3.8	10.6	0.3	85.5*
O=c1nc(/C=C/c2ccc(O)c(O)c2)oc2ccccc12	72.2*	0.8	-1.3	6.4	.	.	76.0*
Cc1ccc(C(c2ccc(C)o2)c2cccc([N+](=O)[O-])c2O)o1	-1.1	5.2	14.4	5.1	17.5	23.1	.
CC(COc1cc(F)cc(C#N)c1)CN1CCC(C(O)(c2ccccc2)c2ccccc2)CC1 (stereo unspecified)	.	.	.	.	6.5	.	.
C=CCN1[C@@H](C)[C@@H](c2ccccc2)Oc2c(Cl)cccc2S1(=O)=O	.	.	.	.	-18.9	.	.
CC(C)[C@H](NC(=O)c1cccc(S(=O)(=O)N2CCOCC2)c1)C(=O)OCC(=O)Nc1cccc(Br)c1	36.9*	4.8	13.3	7.4	-14.6	.	37.1*

Screening data (PubChem BioAssay)
